Data from ChEMBL document CHEMBL1157379, “Transcriptional response of Candida parapsilosis following exposure to farnesol” (2007).
The source made the active and inactive calls. No cut-off for these calls is given here.

Key:
Candida parapsilosis [1] = test: Decrease in AMO2 gene expression in Candida parapsilosis CLIB214 at 50 uM after 2 hrs by microarray based transcriptional profiling relative to control; type: functional
In short: (§1)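 Cells in YPD at 30°C treated with 50 μM farnesol at 4 h, with a methanol control. RNA harvested 2 h later and kept only if 28S/18S ratio was 1.6–2.2 with no degradation. 25 μg total RNA oligo-dT primed and labeled with Cy3/Cy5-dCTP. Labeled cDNA hybridized about 16 h at 42°C to duplicate-spotted 68-mer oligo arrays. Six individual comparisons analyzed statistically.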

Candida parapsilosis [2] = test: Increase in CGD gene ortholog accession number orf19.779 expression in Candida parapsilosis CLIB214 at 50 uM after 2 hrs by microarray based transcriptional profiling relative to control; type: functional
In short: (§2)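 Strain CLIB214 grown overnight in YPD at 30°C, diluted to A600 0.2 in fresh YPD at 30°C. After 4 h (A600 0.8), farnesol (40 mM methanol stock) added to 50 μM final, or an equal methanol volume as control; cells harvested 2 h later. RNA was accepted only with a 28S/18S ratio of 1.6–2.2. Cy3/Cy5-dCTP-labelled cDNA was made from 25 μg total RNA. Hybridisation was to duplicate-spotted 68-mer oligo arrays (3,849 genes) at 42°C for about 16 h. Six individual comparisons.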

Candida parapsilosis [3] = test: Decrease in CGD gene ortholog accession number orf19.5156 expression in Candida parapsilosis CLIB214 at 50 uM after 2 hrs by microarray based transcriptional profiling relative to control; type: functional; in short: as §1
Candida albicans = test: Antifungal activity against Candida albicans assessed as microbila killing effect; type: functional
Candida parapsilosis [4] = test: Antifungal activity against Candida parapsilosis CLIB214 assessed as growth inhibition at 50 uM added 4 hrs after […] growth within 2 hrs by cell counting method; type: functional, organism-based
In short: (§3)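 C. parapsilosis CLIB214 grown overnight in YPD at 30°C, diluted to A600 0.2 in fresh YPD, grown 4 h (A600 0.8), then farnesol added at final 10, 20, 50 or 100 μM from a 40 mM methanol stock. Methanol-only controls. Growth followed by A600 or by cell counting with a particle counter.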

Candida parapsilosis [5] = test: Increase in CGD gene ortholog accession number orf19.1368 expression in Candida parapsilosis CLIB214 at 50 uM after 2 hrs by microarray based transcriptional profiling relative to control; type: functional; in short: as §2
Candida parapsilosis [6] = test: Decrease in CGD gene ortholog accession number orf19.672 expression in Candida parapsilosis CLIB214 at 50 uM after 2 hrs by microarray based transcriptional profiling relative to control; type: functional; in short: as §2
Candida parapsilosis [7] = test: Antifungal activity against Candida parapsilosis CLIB214 assessed as growth inhibition at 50 uM added 4 hrs after […] growth; type: functional, organism-based; in short: as §3
Candida parapsilosis [8] = test: Increase in CGD gene ortholog accession number orf19.1230 expression in Candida parapsilosis CLIB214 at 50 uM after 2 hrs by microarray based transcriptional profiling relative to control; type: functional; in short: as §2
Candida parapsilosis [9] = test: Cell cycle arrest in Candida parapsilosis CLIB214 assessed as accumulation at G2/M phase at 50 uM added 4 hrs after […] growth; type: functional, organism-based
In short: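 YPD culture diluted to A600 0.2 at 30°C. Farnesol added to 50 μM after 4 h. Budding cells scored by microscopy: unbudded as G1, small budded as S, large budded as G2/M. Compared with methanol controls.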

Candida parapsilosis [10] = test: Increase in GLN1 gene expression in Candida parapsilosis CLIB214 by RT-PCR; type: functional, organism-based
In short: (§4)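 Cultures in YPD at 30°C, diluted to A600 0.2; 50 μM farnesol (final) or methanol added at 4 h, RNA harvested 2 h later. RT-PCR: 95°C hot start 1 min 30 s, then 26 cycles (95°C 40 s, 55°C 2 min, 72°C 3 min), final 72°C 5 min; each gene signal normalized to ACT1.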

Candida parapsilosis [11] = test: Decrease in HOS2 gene expression in Candida parapsilosis CLIB214 at 50 uM after 2 hrs by microarray based transcriptional profiling relative to control; type: functional; in short: as §2
Candida parapsilosis [12] = test: Increase in CGD gene ortholog accession number orf19.1026 expression in Candida parapsilosis CLIB214 at 50 uM after 2 hrs by microarray based transcriptional profiling relative to control; type: functional; in short: as §2
Candida parapsilosis [13] = test: Increase in CGD gene ortholog accession number orf19.6539 expression in Candida parapsilosis CLIB214 at 50 uM after 2 hrs by microarray based transcriptional profiling relative to control; type: functional; in short: as §2
Candida parapsilosis [14] = test: Antifungal activity against Candida parapsilosis CLIB214 assessed as growth inhibition at 50 uM added after 6 hrs of bacterial growth measured after 2 hrs; type: functional; conditions: Lodderomyces parapsilosis
In short: (§5)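 Overnight YPD culture at 30°C diluted to A600 0.2 in YPD. Farnesol added to 50 μM final at 2, 4, 6 or 8 h of growth (A600 about 0.8 at 4 h, 2.3 at 6 h, 6 at 8 h). Growth compared with methanol controls by A600 or cell counts.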

Candida parapsilosis [15] = test: Increase in ATP2 gene expression in Candida parapsilosis CLIB214 at 50 uM after 2 hrs by microarray based transcriptional profiling relative to control; type: functional; in short: as §2
Candida parapsilosis [16] = test: Increase in CGD gene ortholog accession number orf19.6117 expression in Candida parapsilosis CLIB214 at 50 uM after 2 hrs by microarray based transcriptional profiling relative to control; type: functional; in short: as §2
Candida parapsilosis [17] = test: Increase in CGD gene ortholog accession number orf19.3544 expression in Candida parapsilosis CLIB214 at 50 uM after 2 hrs by microarray based transcriptional profiling relative to control; type: functional; in short: as §2
Candida parapsilosis [18] = test: Increase in ELF1 gene expression in Candida parapsilosis CLIB214 at 50 uM after 2 hrs by microarray based transcriptional profiling relative to control; type: functional
In short: (§6)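 Strain grown overnight in YPD at 30°C, diluted to A600 0.2 in YPD at 30°C; farnesol (40 mM methanol stock) added at 4 h (A600 0.8), final 50 μM; methanol-only control. Cells collected 2 h later for RNA. Labelled cDNA from 25 μg total RNA (Cy3/Cy5-dCTP) hybridized to 68-mer oligo arrays at 42°C ~16 h; six individual comparisons analysed statistically.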

Candida parapsilosis [19] = test: Increase in GRP2 gene expression in Candida parapsilosis CLIB214 by RT-PCR; type: functional, organism-based; in short: as §4
Candida parapsilosis [20] = test: Antifungal activity against Candida parapsilosis CLIB214 assessed as growth inhibition at 50 uM added after 2 hrs of bacterial growth measured after 2 hrs; type: functional; conditions: Lodderomyces parapsilosis, CLIB214, 2 h; in short: as §5
Candida parapsilosis [21] = test: Increase in CGD gene ortholog accession number orf19.6018 expression in Candida parapsilosis CLIB214 at 50 uM after 2 hrs by microarray based transcriptional profiling relative to control; type: functional; in short: as §2
Candida parapsilosis [22] = test: Increase in ERG7 gene expression in Candida parapsilosis CLIB214 at 50 uM after 2 hrs by microarray based transcriptional profiling relative to control; type: functional; in short: as §6
Candida parapsilosis [23] = test: Increase in REG1 gene expression in Candida parapsilosis CLIB214 at 50 uM after 2 hrs by microarray based transcriptional profiling relative to control; type: functional; in short: as §6
Candida parapsilosis [24] = test: Decrease in CGD gene ortholog accession number orf19.194 expression in Candida parapsilosis CLIB214 at 50 uM after 2 hrs by microarray based transcriptional profiling relative to control; type: functional; in short: as §1

CC(C)=CCC/C(C)=C/CC/C(C)=C/CO [FARNESOL]
fold change (FC) (Candida parapsilosis [1]): 1.56
fold change (FC) (Candida parapsilosis [2]): 1.72
fold change (FC) (Candida parapsilosis [3]): 2.02
Activity (Candida albicans): 80%
Activity (Candida parapsilosis [4]): Active
fold change (FC) (Candida parapsilosis [5]): 1.59
fold change (FC) (Candida parapsilosis [6]): 1.77
Activity (Candida parapsilosis [7]): Active
fold change (FC) (Candida parapsilosis [8]): 1.53
Activity (Candida parapsilosis [9]): Active
Activity (Candida parapsilosis [10]): Active
fold change (FC) (Candida parapsilosis [11]): 2.62
fold change (FC) (Candida parapsilosis [12]): 1.55
fold change (FC) (Candida parapsilosis [13]): 1.5
inhibition at 50 µM (Candida parapsilosis [14]): 40.5%
fold change (FC) (Candida parapsilosis [15]): 2.16
fold change (FC) (Candida parapsilosis [16]): 1.6
fold change (FC) (Candida parapsilosis [17]): 1.87
fold change (FC) (Candida parapsilosis [18]): 2.16
Activity (Candida parapsilosis [19]): Active
inhibition at 50 µM (Candida parapsilosis [20]): 68.5%
fold change (FC) (Candida parapsilosis [21]): 2.07
fold change (FC) (Candida parapsilosis [22]): 1.68
fold change (FC) (Candida parapsilosis [23]): 1.56
fold change (FC) (Candida parapsilosis [24]): 1.84
